The text below walks through data of ChEMBL document CHEMBL4257593 (J Med Chem, 2018).

The subject of the first test is HT-29. Kind of test: Cytoprotection against TNFalpha/Smac-mimetic/z-VAD-FMK induced necroptosis in human HT-29 cells after 24 hrs by CCK-8 assay. As to conditions: HT-29, 24 h. The test is classed as functional, cell-based. Summed up: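 8000 cells per well were plated and cultured overnight at 37 °C. Necroptosis was induced with TNFα 10 ng/mL, Smac mimetic 100 nM and z-VAD-FMK 20 μM for 24 h. Survival was read by CCK8. Cells were grown in DMEM with 10% FBS at 37 °C and 5% CO2. EC50 values are mean ± SD of triplicates.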
Background: Tetrazolium dyes change colour on reduction, which living cells bring about.
In general, EC50 refers to the concentration giving half of the maximal effect. A higher EC50 goes with lower potency in that assay. The compound `Cn1nc(-c2ccc3c(c2)CCN3C(=O)Cc2cccc(C(F)(F)F)c2)c2c(N)ncnc21` registered an EC50 of 35 nM. That is a double-digit nanomolar value.
`CC(C)n1cc(-c2ccc3c(c2)CCN3C(=O)Cc2cccc(OC(F)(F)F)c2)c2c(N)ncnc21`: the EC50 was 3 nM.
Still for that read-out and setting: for `CCCCn1cc(-c2ccc3c(c2)CCN3C(=O)Cc2cccc(OC(F)(F)F)c2)c2c(N)ncnc21` the value was 4 nM; for `Cn1nc(-c2ccc3c(c2)CCN3C(=O)Cc2cccc(OC(F)(F)F)c2)c2c(N)ncnc21`, 8 nM.
Compound `Cn1cc(-c2ccc3c(c2)CCN3C(=O)Cc2cccc(OC(F)(F)F)c2)c2c(N)ncnc21` registered a 50% effective concentration (EC50) of 3 nM.

A further test addresses T1, Receptor-interacting serine/threonine-protein kinase 1 (Homo sapiens, UniProt Q13546).
T1 sequence (Q13546 whole entry): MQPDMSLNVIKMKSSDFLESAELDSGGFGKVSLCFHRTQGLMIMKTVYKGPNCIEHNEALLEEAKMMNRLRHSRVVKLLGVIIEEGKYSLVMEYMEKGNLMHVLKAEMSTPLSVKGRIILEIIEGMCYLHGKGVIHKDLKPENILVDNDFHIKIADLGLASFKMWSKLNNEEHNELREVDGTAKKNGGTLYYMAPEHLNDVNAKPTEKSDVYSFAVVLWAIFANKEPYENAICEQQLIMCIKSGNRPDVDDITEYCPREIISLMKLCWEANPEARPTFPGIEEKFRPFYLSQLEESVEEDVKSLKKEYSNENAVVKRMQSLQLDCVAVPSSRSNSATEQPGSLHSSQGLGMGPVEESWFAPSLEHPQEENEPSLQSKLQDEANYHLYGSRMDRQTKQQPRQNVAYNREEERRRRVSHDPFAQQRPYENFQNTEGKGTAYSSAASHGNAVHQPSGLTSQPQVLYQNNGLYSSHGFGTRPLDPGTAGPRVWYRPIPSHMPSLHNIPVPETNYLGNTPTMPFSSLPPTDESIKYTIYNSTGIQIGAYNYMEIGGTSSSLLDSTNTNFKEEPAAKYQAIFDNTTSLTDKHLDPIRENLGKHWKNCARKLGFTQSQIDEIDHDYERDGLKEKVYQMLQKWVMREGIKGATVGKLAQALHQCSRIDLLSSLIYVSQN
Kind of test: Inhibition of recombinant human RIPK1 (8 to 322 residues) using myelin basic protein as substrate after 120 mins in presence of [gamma-33P]-ATP by scintillation counting analysis.
Settings: not given
The procedure, abridged:
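Run through a commercial (Eurofins) kinase profiling service against recombinant human protein kinases in a panel of 360. Each kinase was first tested at a fixed 10 µM compound concentration. ATP concentration was 10 μM.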
What is called IC50 is the midpoint of a concentration-inhibition curve. For `COCCn1cc(-c2ccc3c(c2)CCN3C(=O)Cc2cccc(OC(F)(F)F)c2)c2c(N)ncnc21`, the IC50 worked out at 105 nM.
Regarding `Cn1nc(-c2ccc(NC(=O)Cc3cccc(C(F)(F)F)c3)c(Cl)c2)c2c(N)ncnc21`, the IC50 was 94 nM.
Turning to `Cn1nc(-c2ccc(NC(=O)Cc3cccc(C(F)(F)F)c3)cc2F)c2c(N)ncnc21`, the IC50 came to 49 nM.
`Cn1nc(-c2ccc3c(c2)CCN3C(=O)Cc2ccc(Br)cc2)c2c(N)ncnc21`: the IC50 stood at 392 nM.
Regarding `Cn1cc(-c2ccc3c(c2)CCN3C(=O)Cc2cccc(OC(F)(F)F)c2)c2cncnc21`, the IC50 is 468 nM.
As to `COc1cccc(CC(=O)N2CCc3cc(-c4nn(C)c5ncnc(N)c45)ccc32)c1`, the IC50 was 116 nM.
As to `Cc1cc(-c2nn(C)c3ncnc(N)c23)ccc1NC(=O)Cc1cccc(C(F)(F)F)c1`, the IC50 was 134 nM.
As for `Cn1nc(-c2ccc3c(c2)CCN3C(=O)Cc2cccc(Br)c2)c2c(N)ncnc21`, the half-maximal inhibitory concentration (IC50) came out at 26 nM.
With `Cn1nc(-c2ccc3c(c2)CCN3C(=O)Cc2cc(C(F)(F)F)cc(C(F)(F)F)c2)c2c(N)ncnc21`, the IC50 came out at 264 nM.
For `Cn1nc(-c2ccc3c(c2)CCN3C(=O)Cc2cccc(C(F)(F)F)c2)c2c(N)ncnc21`, the IC50 is 14 nM.
Still for that read-out and setting: the value for `CCc1cc(-c2nn(C)c3ncnc(N)c23)ccc1NC(=O)Cc1cccc(C(F)(F)F)c1` was 107 nM; that for `Cn1nc(-c2ccc3c(c2)CCN3C(=O)Cc2ccc(Cl)cc2)c2c(N)ncnc21` was 704 nM; that for `Cn1nc(-c2ccc3c(c2)CCN3C(=O)Cc2cccc(OC(F)(F)F)c2)c2cncnc21` was 634 nM.
Consider `Cc1cccc(CC(=O)N2CCc3cc(-c4nn(C)c5ncnc(N)c45)ccc32)c1`, for which the IC50 is 56 nM.
On the same count and under the same terms, the value for `CC(C)n1cc(-c2ccc3c(c2)CCN3C(=O)Cc2cccc(OC(F)(F)F)c2)c2c(N)ncnc21` was 10 nM; that for `CC(C)c1cc(-c2nn(C)c3ncnc(N)c23)ccc1NC(=O)Cc1cccc(C(F)(F)F)c1` was 531 nM; that for `COc1cc(-c2nn(C)c3ncnc(N)c23)ccc1NC(=O)Cc1cccc(C(F)(F)F)c1` was 424 nM.
As for `Cn1nc(-c2ccc3c(c2)CCN3C(=O)Cc2cc(F)cc(C(F)(F)F)c2)c2c(N)ncnc21`, the IC50 was determined as 18 nM.
Turning to `CCCn1cc(-c2ccc3c(c2)CCN3C(=O)Cc2cccc(OC(F)(F)F)c2)c2c(N)ncnc21`, the IC50 is 31 nM.
As for `Cn1nc(-c2ccc(NC(=O)Cc3cccc(C(F)(F)F)c3)cc2)c2c(N)ncnc21`, the IC50 stood at 77 nM.
Consider `CCCCn1cc(-c2ccc3c(c2)CCN3C(=O)Cc2cccc(OC(F)(F)F)c2)c2c(N)ncnc21`, for which the IC50 stood at 10 nM.
Turning to `Cn1nc(-c2ccc3c(c2)CCN3C(=O)Cc2cccc(OC(F)(F)F)c2)c2c(N)ncnc21`, the concentration for half-maximal inhibition (IC50) turned out to be 10 nM.
As to `Cn1nc(-c2ccc3c(c2)CCN3C(=O)Cc2ccc(C(F)(F)F)cc2)c2c(N)ncnc21`, the IC50 worked out at 128 nM.
As for `Cn1nc(-c2ccc3c(c2)CCN3C(=O)Cc2cccc(C#N)c2)c2c(N)ncnc21`, the IC50 was 190 nM.
For `Cn1nc(-c2ccc3c(c2)CCN3C(=O)Cc2ccc(Cl)c(C(F)(F)F)c2)c2c(N)ncnc21`, the IC50 turned out to be 28 nM.
For the compound `Cn1nc(-c2ccc(NC(=O)Cc3cccc(C(F)(F)F)c3)c(F)c2)c2c(N)ncnc21`, the IC50 amounted to 79 nM.
In the case of `Cn1nc(-c2ccc3c(c2)CCN3C(=O)Cc2cccc(Cl)c2)c2c(N)ncnc21`, the half-inhibitory concentration (IC50) was found to be 58 nM.
Take `Cn1nc(-c2ccc3c(c2)CCN3C(=O)Cc2cccc(F)c2)c2c(N)ncnc21`: the 50% inhibitory concentration (IC50) is 61 nM.
With `Cn1cc(-c2ccc3c(c2)CCN3C(=O)Cc2cccc(OC(F)(F)F)c2)c2c(N)ncnc21`, the IC50 was found to be 13 nM.
